Assay results: ChEMBL document CHEMBL2390834, “Structure-activity relationships for ferriprotoporphyrin IX association and β-hematin inhibition by 4-aminoquinolines using experimental and ab initio methods” (Bioorg Med Chem, 2013)

Experiments:
[1] = Inhibition of beta-hematin formation after 60 mins by colorimetric assay relative to Fe(3)PP9; assay type: functional
Outline: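 4.5 M acetate drives β-hematin formation. Leftover Fe(III)PPIX is then reacted with 5% aqueous pyridine to give a low-spin bis-pyridyl complex, read colorimetrically. Prior method used unmodified; result reported as BHIA₅₀ (50% inhibitory activity).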

[2] = tested on: Ferriprotoporphyrin IX; assay: Binding affinity to ferriprotoporphyrin 9 at pH 7.5 by UV-vis spectrophotometric analysis in presence of 40% DMSO
Outline: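 Association constant (log K) with Fe(III)PPIX measured by spectrophotometric titration in 40% aqueous (v/v) DMSO, pH 7.5, using a previously described method without modification.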

[3] = tested on: Plasmodium falciparum; assay: Antimalarial activity against chloroquine-sensitive Plasmodium falciparum NF54 by [3H]hypoxanthine incorporation assay; assay type: functional, organism-based
Outline: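 Chloroquine-sensitive NF54 P. falciparum parasites grown in vitro; growth measured by [³H]-hypoxanthine incorporation, essentially as in earlier work; IC50 in nM.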

log K [2] | IC50 [3] | SMILES | IA50 [1]
4.86 |  | CCN(CC)CCNc1ccnc2cc(C)ccc12 | 17 equiv
4.47 | 20 nM | N#Cc1ccc2c(NCCN)ccnc2c1 | 6.3 equiv
4.47 |  | COc1ccc2c(NCCN)ccnc2c1 | 10.6 equiv
4.7 | 8.6 nM | NCCNc1ccnc2cc(C(F)(F)F)ccc12 | 5.4 equiv
4.35 | 37 nM | Cc1ccc2c(NCCN)ccnc2c1 | 10.3 equiv
4.83 |  | CCN(CC)CCNc1ccnc2cc(OC)ccc12 | > 20 equiv
5.1 | 4.6 nM | NCCNc1ccnc2cc(Cl)ccc12 | 5.4 equiv
4.75 |  | CCN(CC)CCNc1ccnc2ccccc12 | > 20 equiv
5.02 |  | CCN(CC)CCNc1ccnc2cc(I)ccc12 | 2.8 equiv
4.6 |  | CCN(CC)CCNc1ccnc2cc(F)ccc12 | 9.7 equiv
4.48 | 747 nM | NCCNc1ccnc2cc([N+](=O)[O-])ccc12 | 5.3 equiv
5.81 |  | CCN(CC)CCNc1ccnc2cc(Cl)ccc12 | 2.2 equiv
4.35 |  | CCN(CC)CCNc1ccnc2cc(N)ccc12 | > 20 equiv
4.99 |  | CCN(CC)CCNc1ccnc2cc(Br)ccc12 | 4.4 equiv
4.67 |  | CCN(CC)CCNc1ccnc2cc(C(F)(F)F)ccc12 | 8 equiv
4.65 |  | CCN(CC)CCNc1ccnc2cc([N+](=O)[O-])ccc12 | 3.1 equiv

The next lines start with the molecule.

SMILES | log K [2] | IC50 [3] | IA50 [1]
COc1ccc2c(N)ccnc2c1 | 4.24 |  | 15.6 equiv
CNc1ccnc2cc(OC)ccc12 | 3.71 |  | 10.4 equiv
CNc1ccnc2cc(C(N)=O)ccc12 | 3.43 |  | 10.1 equiv
CNc1ccnc2ccccc12 | 3.92 |  | 14.9 equiv
CNc1ccnc2cc([N+](=O)[O-])ccc12 | 4.32 |  | 5.5 equiv
Nc1ccnc2ccccc12 | 3.83 |  | 10 equiv
NCCNc1ccnc2ccccc12 | 4.38 | 66 nM | 10.6 equiv
CNc1ccnc2cc(C(F)(F)F)ccc12 | 4.18 |  | 5 equiv
Nc1ccc2c(N)ccnc2c1 | 3.44 |  | > 20 equiv
CNc1ccnc2cc(N)ccc12 | 4.04 |  | > 20 equiv
Cc1ccc2c(N)ccnc2c1 | 4.17 |  | 10.8 equiv
CNc1ccnc2cc(Cl)ccc12 | 4.62 |  | 5.7 equiv
N#Cc1ccc2c(N)ccnc2c1 | 4.32 |  | 6.1 equiv
NC(=O)c1ccc2c(N)ccnc2c1 | 3.76 |  | 10.3 equiv
CNc1ccnc2cc(C#N)ccc12 | 4.42 |  | 4.5 equiv
CNc1ccnc2cc(C)ccc12 | 4.01 |  | 11.1 equiv
Nc1ccnc2cc(C(F)(F)F)ccc12 | 4.41 |  | 5.6 equiv
Nc1ccnc2cc(Cl)ccc12 | 5.01 |  | 5.8 equiv
Nc1ccnc2cc([N+](=O)[O-])ccc12 | 4.57 |  | 5.7 equiv
